Measured values: ChEMBL document CHEMBL1147872, “Syntheses of new tetrasubstituted thiophenes as novel anti-inflammatory agents” (Eur J Med Chem, 2007)
Converted amounts (≈) assume the structure as drawn. The source made the active and inactive calls. The rule behind the calls is not given here.

Experiments:
Type in all cases: functional
Rattus norvegicus [1] = assay: Antiinflammatory activity in Albino rat assessed as protection against carrageenan-induced hind paw oedema at 20 mg/kg, po after 3 hrs
Summary of the method: (§1)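 Rats (150–250 g, either sex) were fasted 18 h and grouped in sixes. Compounds or standards were given orally as a suspension in 5% DMSO. After 1 h, 0.1 ml of 1% carrageenin was injected subplantar into the right hind paw. Paw volume was read by mercury plethysmometer at once and at 3 h. % protection = 100(1−Vt/Vc) versus vehicle.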

[2] = Antioxidant activity assessed as nitric oxide radical scavenging activity at 20 ug/ml after 150 mins
Summary of the method: (§2)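 Sodium nitroprusside (10 mmol) in PBS at physiological pH was incubated with sample at 25 °C for 150 min in a 3 ml reaction. Aliquots taken every 30 min were mixed 1:1 with Griess reagent (1% sulphanilamide, 0.1% naphthylethylenediamine in 2% H3PO4), and absorbance was read at 546 nm. Runs were done in triplicate, and % scavenging was calculated against the blank.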

[3] = Antioxidant activity assessed as nitric oxide radical scavenging activity at 25 ug/ml after 150 mins; summary of the method: as §2
[4] = Antioxidant activity assessed as nitric oxide radical scavenging activity at 15 ug/ml after 150 mins; summary of the method: as §2
[5] = Inhibition of nitric oxide radical scavenging activity; summary of the method: as §2
[6] = Antioxidant activity assessed as nitric oxide radical scavenging activity at 5 ug/ml after 150 mins; summary of the method: as §2
[7] = Antioxidant activity assessed as nitric oxide radical scavenging activity at 35 ug/ml after 150 mins; summary of the method: as §2
Rattus norvegicus [8] = assay: Antiinflammatory activity in Albino rat assessed as protection against carrageenan-induced hind paw oedema at 40 mg/kg, po after 3 hrs; summary of the method: as §1
[9] = Antioxidant activity assessed as nitric oxide radical scavenging activity at 10 ug/ml after 150 mins; summary of the method: as §2
Mus musculus = assay: Analgesic activity in Albino mouse assessed as protection against acetic acid-induced writhing at 10 mg/kg, ip within 30 mins; details: route intraperitoneal
Summary of the method: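 Mice (20–25 g, either sex) starved 16 h, six per group, given 10 mg/kg i.p.; vehicle control received 1% DMSO at 0.5 ml/100 g. After 1 h, 0.1 ml of 3% acetic acid was given. Writhes were counted over 30 min, and the group mean was expressed as % inhibition versus control. Student's t-test was used.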

[10] = Antioxidant activity assessed as nitric oxide radical scavenging activity at 30 ug/ml after 150 mins; summary of the method: as §2
Rattus norvegicus [11] = assay: Antiinflammatory activity in Albino rat assessed as protection against carrageenan-induced hind paw oedema at 10 mg/kg, po after 3 hrs; summary of the method: as §1

SMILES	Activity (Rattus norvegicus [1]) [%]	Activity [2]	Activity [3]	Activity [4]	IC50 [5] [µg/mL]	Activity [6]	Activity [7]	Activity (Rattus norvegicus [8]) [%]	Activity [9]	Activity (Mus musculus) [%]	Activity [10]	Activity (Rattus norvegicus [11]) [%]	Activity [5]
COc1ccc(Nc2sc(C(=O)c3ccc(OC)cc3)c(C)c2C(=O)O)cc1	75	32.5%	38.5%	30.6%	36.57 (≈ 92 µM)	20.1%	51%	69	23.5%	22	41.2%	72	–
COC(=O)c1c(Nc2ccccc2)sc(/C(=N/O)c2ccc(C)cc2)c1C	21	–	–	–	–	–	–	30	–	–	–	13	–
COC(=O)c1c(Nc2ccc(Cl)cc2)sc(C(=O)c2ccc(OC)cc2)c1C	40	inactive	inactive	inactive	–	inactive	inactive	39	inactive	60	inactive	42	inactive
Cc1ccc(C(=O)c2sc(Nc3ccc(F)cc3)c(C(=O)O)c2C)cc1	44	inactive	inactive	inactive	–	inactive	inactive	42	inactive	22	inactive	38	inactive
COc1ccc(C(=O)c2sc(Nc3ccc(C)cc3)c(C(=O)O)c2C)cc1	63	inactive	inactive	inactive	–	inactive	inactive	62	inactive	26	inactive	56	inactive
COC(=O)c1c(Nc2ccc(C)cc2)sc(C(=O)c2ccc(C)cc2)c1C	36	inactive	inactive	inactive	–	inactive	inactive	37	inactive	22	inactive	32	inactive
COC(=O)c1c(Nc2ccc(C)cc2)sc(C(=O)c2ccc(OC)cc2)c1C	63	inactive	inactive	inactive	–	inactive	inactive	70	inactive	45	inactive	50	inactive
COc1ccc(C(=O)c2sc(Nc3ccc(Cl)cc3)c(C(=O)O)c2C)cc1	49	inactive	inactive	inactive	–	inactive	inactive	43	inactive	30	inactive	49	inactive
COC(=O)c1c(Nc2ccc(Cl)cc2)sc(C(=O)c2ccc(C)cc2)c1C	66	inactive	inactive	inactive	–	inactive	inactive	26	inactive	43	inactive	34	inactive
Cc1ccc(C(=O)c2sc(Nc3ccc(Cl)cc3)c(C(=O)O)c2C)cc1	68	inactive	inactive	inactive	–	inactive	inactive	59	inactive	24	inactive	63	inactive
COC(=O)c1c(Nc2ccc(F)cc2)sc(C(=O)c2ccc(OC)cc2)c1C	53	18.1%	20.2%	15.2%	74.17 (≈ 186 µM)	5.28%	25.6%	58	14%	40	23.2%	36	–
COc1ccc(C(=O)c2sc(Nc3ccc(F)cc3)c(C(=O)O)c2C)cc1	57	3.58%	8.36%	1.98%	118.32 (≈ 307 µM)	0.1%	12.8%	54	0.98%	28	10.5%	57	–
COC(=O)c1c(Nc2ccc(Cl)cc2)sc(/C(=N\O)c2ccc(C)cc2)c1C	29	–	–	–	–	–	–	42	–	–	–	13	–
CC(C)Cc1ccc(C(C)C(=O)O)cc1 (stereo not drawn) [IBUPROFEN]	33	–	–	–	–	–	–	–	–	60	–	–	–
COC(=O)c1c(Nc2ccc(F)cc2)sc(/C(=N/O)c2ccc(OC)cc2)c1C	25	–	–	–	–	–	–	30	–	–	–	20	–
COC(=O)c1c(Nc2ccccc2)sc(/C(=N/O)c2ccc(OC)cc2)c1C	38	–	–	–	–	–	–	34	–	–	–	5	–
COC(=O)c1c(Nc2ccc(C)cc2)sc(/C(=N/O)c2ccc(OC)cc2)c1C	27	–	–	–	–	–	–	30	–	–	–	22	–
COC(=O)c1c(Nc2ccc(OC)cc2)sc(C(=O)c2ccc(OC)cc2)c1C	72	12%	15.4%	7.8%	72.21 (≈ 175 µM)	4.29%	25.1%	76	5.9%	40	20.5%	71	–
Cc1ccc(C(=O)c2sc(Nc3ccccc3)c(C(=O)O)c2C)cc1	47	2.68%	4.35%	1.25%	259.47 (≈ 738 µM)	0.26%	5.55%	42	0.85%	17	5.13%	45	–
COC(=O)c1c(Nc2ccc(F)cc2)sc(C(=O)c2ccc(C)cc2)c1C	46	inactive	inactive	inactive	–	inactive	inactive	23	inactive	37	inactive	38	inactive
COC(=O)c1c(Nc2ccc(Cl)cc2)sc(/C(=N/O)c2ccc(OC)cc2)c1C	12	–	–	–	–	–	–	30	–	–	–	3	–
